The source made the active and inactive calls. The rule behind the calls is not given here.

Assay [1] deals with Oocyte. In words: Agonist activity at mutant GluN1 F484A/T518 mutant//GluN3A NMDA receptor (unknown origin) expressed in Xenopus oocytes measured after 4 days in presence of glycine by two-electrode voltage-clamp recording assay. The format is cell-based. The note with it: Homo sapiens, time 4.0 day.
Assay [2] concerns the target Glutamate NMDA receptor; Grin1/Grin2c (Rattus norvegicus, UniProt P35439+Q00961). The assay can be described thus: Agonist activity at rat GluN1/GluN2C NMDA receptor expressed in Xenopus oocytes measured after 4 days in presence of L-glutamte by two-electrode voltage-clamp recording assay. The format is cell-based, Oocyte. In outline: (§1)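 Xenopus oocytes were injected with rat GluN1 and GluN2C or GluN2D cRNA (1:2) and recorded by TEVC 2–4 days later at −40 mV, room temperature, pH 7.4 HEPES/NaCl/BaCl2 saline. Concentration-response with 300 μM L-Glu present. NR means <5% response at the concentration given. DMSO ≤0.5%. 3–14 oocytes.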
On the technique in general: In two-electrode clamp one electrode senses voltage and the other passes current.

In assay [3] the target is Glutamate NMDA receptor; Grin1/Grin2b (Rattus norvegicus, UniProt P35439+Q00960). In words: Agonist activity at rat GluN1/GluN2B NMDA receptor expressed in Xenopus oocytes measured after 4 days in presence of L-glutamte by two-electrode voltage-clamp recording assay. The format is cell-based, Oocyte. In short, it runs like this:
(§2)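 Rat GluN1 plus GluN2A or GluN2B cRNA (1:2) in Xenopus oocytes. TEVC at −40 mV, room temperature, 2–4 days post-injection. Bath: 90 mM NaCl, 1 mM KCl, 10 mM HEPES, 0.5 mM BaCl2, 0.01 mM EDTA, pH 7.4. Oocytes were BAPTA-injected before recording. Agonist applied with 300 μM L-Glu throughout. NR means <5% response at the stated concentration. 3–14 oocytes.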

Assay [4] relates to Oocyte. In words: Agonist activity at recombinant GluN1a/GluN2B NMDA receptor (unknown origin) expressed in Xenopus oocytes assessed as inhibition of glycine-induced activation of current measured at 10 uM after 4 days in presence of L-glutamte by two-electrode voltage-clamp recording assay. The format is cell-based. The note with it: Homo sapiens, filed as agonist, time 4.0 day. In outline: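 Oocytes expressing GluN1/2B were BAPTA-injected and held under two-electrode voltage clamp in continuous 300 μM L-Glu. […] Values are mean ± SEM from 12 oocytes.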

The subject of assay [5] is Oocyte. In words: Agonist activity at mutant GluN1 F484A/T518 mutant//GluN3B NMDA receptor (unknown origin) expressed in Xenopus oocytes measured after 4 days in presence of glycine by two-electrode voltage-clamp recording assay. The format is cell-based. To be noted: Homo sapiens, time 4.0 day.
Assay [6] can be described thus: Agonist activity at GluN1/GluN2A V783F mutant NMDA receptor (unknown origin) expressed in Xenopus oocytes measured after 4 days in presence of glycine by two-electrode voltage-clamp recording assay. The format is cell-based. The note with it: Homo sapiens, Oocyte, 96 h. In short, it runs like this:
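Rat GluN1 and GluN2A cRNA (1:2) injected into Xenopus oocytes, which received 50 nL of 50 mM BAPTA 10–30 min before recording. TEVC done 2–4 days after injection at room temperature, −40 mV, in 90 mM NaCl, 1 mM KCl, 10 mM HEPES, 0.5 mM BaCl2, 0.01 mM EDTA, pH 7.4. Agonist applied with 300 μM L-Glu continuously present, DMSO <0.5%.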

For assay [7], the target named is Ionotropic glutamate receptor NMDA 1/2D (Rattus norvegicus, UniProt P35439+Q62645). In words: Agonist activity at rat GluN1/GluN2D NMDA receptor expressed in Xenopus oocytes measured after 4 days in presence of L-glutamte by two-electrode voltage-clamp recording assay. The format is cell-based, Oocyte. In outline: as §1
The subject of assay [8] is Oocyte. In words: Agonist activity at wild type GluN1/ GluN2A-V783F mutant NMDA receptor (unknown origin) expressed in Xenopus oocytes assessed as relative maximal efficacy measured at 10 uM after 4 days in presence of glycine by two-electrode voltage-clamp recording assay relative to glycine. The format is cell-based. To be noted: Homo sapiens, time 4.0 day. In short, it runs like this:
(§3)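 Oocytes expressing GluN1 with wild-type GluN2A or with the GluN2A-V783L or V783F mutant were BAPTA-injected and recorded by TEVC in continuous 300 μM L-Glu. […] Values are mean ± SEM from 3–8 oocytes, compared with wild type by two-way ANOVA with Tukey's test.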

For assay [9], the target named is Glutamate NMDA receptor; Grin1/Grin2a (Rattus norvegicus, UniProt P35439+Q00959). The assay can be described thus: Agonist activity at rat GluN1/GluN2A NMDA receptor expressed in Xenopus oocytes measured after 4 days in presence of L-glutamte by two-electrode voltage-clamp recording assay. The format is cell-based, Oocyte. In outline:
as §2

The nature of assay [10]: Agonist activity at wild type GluN1/GluN2A NMDA receptor (unknown origin) expressed in Xenopus oocytes measured after 4 days in presence of L-glutamate by two-electrode voltage-clamp recording assay. To be noted: Homo sapiens, Oocyte, 96 h.
Assay [11] is described as follows: Binding affinity at recombinant GluN1a/GluN2B NMDA receptor (unknown origin) expressed in Xenopus oocytes measured after 4 days in presence of L-glutamte by two-electrode voltage-clamp recording assay. The format is cell-based, Homo sapiens. The note with it: oocyte.
The test system of assay [12] is Oocyte. The assay can be described thus: Agonist activity at wild type GluN1/GluN2A-V783L mutant NMDA receptor (unknown origin) expressed in Xenopus oocytes assessed as relative maximal efficacy measured at 10 uM after 4 days in presence of glycine by two-electrode voltage-clamp recording assay relative to glycine. The format is cell-based. To be noted: Homo sapiens, time 4.0 day. In short, it runs like this: as §3

Assay [13] has as its system GluN1/GluN2A (Rattus norvegicus). In words: Agonist activity at wild type GluN1/GluN2A NMDA receptor (rat) expressed in Xenopus oocytes assessed as relative maximal efficacy measured at 10 uM after 4 days in presence of glycine by two-electrode voltage-clamp recording assay relative to glycine. To be noted: filed as agonist, time 4.0 day.
Assay [14] addresses Glutamate NMDA receptor; Grin1/Grin2a (Rattus norvegicus) (UniProt P35439+Q00959). The assay can be described thus: Agonist activity at rat GluN1/GluN2A NMDA receptor expressed in Xenopus oocytes assessed as maximal relative efficacy measured after 4 days in presence of L-glutamte by two-electrode voltage-clamp recording assay relative to glycine. The format is cell-based. To be noted: Oocyte, filed as agonist, time 4.0 day. In outline:
(§4)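 Rat GluN1 plus GluN2A or GluN2B cRNA (1:2) in Xenopus oocytes. TEVC at −40 mV, room temperature, 2–4 days post-injection. Bath: 90 mM NaCl, 1 mM KCl, 10 mM HEPES, 0.5 mM BaCl2, 0.01 mM EDTA, pH 7.4. Oocytes were BAPTA-injected before recording. Agonist applied with 300 μM L-Glu throughout. […] NR means <5% response at the stated concentration. 3–14 oocytes.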

Assay [15] concerns the target Glutamate NMDA receptor; Grin1/Grin2b (Rattus norvegicus) (UniProt P35439+Q00960). The assay can be described thus: Agonist activity at rat GluN1/GluN2B NMDA receptor expressed in Xenopus oocytes assessed as maximal relative efficacy measured after 4 days in presence of L-glutamte by two-electrode voltage-clamp recording assay relative to glycine. The format is cell-based. To be noted: Oocyte, filed as agonist, time 4.0 day. In outline:
as §4

The target in assay [16] is Glutamate NMDA receptor; Grin1/Grin2c (Rattus norvegicus) (UniProt P35439+Q00961). In words: Agonist activity at rat GluN1/GluN2C NMDA receptor expressed in Xenopus oocytes assessed as maximal relative efficacy measured after 4 days in presence of L-glutamte by two-electrode voltage-clamp recording assay relative to glycine. The format is cell-based. The note with it: Oocyte, filed as agonist, time 4.0 day. In short, it runs like this: (§5)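 Xenopus oocytes were injected with rat GluN1 and GluN2C or GluN2D cRNA (1:2) and recorded by TEVC 2–4 days later at −40 mV, room temperature, pH 7.4 HEPES/NaCl/BaCl2 saline. Concentration-response with 300 μM L-Glu present. […] NR means <5% response at the concentration given. DMSO ≤0.5%. 3–14 oocytes.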

The target in assay [17] is Ionotropic glutamate receptor NMDA 1/2D (Rattus norvegicus) (UniProt P35439+Q62645). In words: Agonist activity at rat GluN1/GluN2D NMDA receptor expressed in Xenopus oocytes assessed as maximal relative efficacy measured after 4 days in presence of L-glutamte by two-electrode voltage-clamp recording assay relative to glycine. The format is cell-based. The note with it: Oocyte, filed as agonist, time 4.0 day. In outline:
as §5

As to `CCc1ccccc1-c1ccc(C(=O)NC[C@@H](N)C(=O)O)o1`, the inhibition result in the assay on Oocyte [1] and in the assay on Oocyte [5] was “inactive” each time. Moreover, the EC50 (as a rule, the concentration that produces a half-maximal response) is 0.063 µM in [2]; 0.41 µM in [6]; 0.15 µM in assay [7]; 0.093 µM in [9]; 0.11 µM in [10]. The IC50 (usually the point on the concentration scale where inhibition reaches its midpoint) in [3] is 10 µM. Also, the inhibition (commonly the percentage by which the read-out fell short of the control) with Oocyte [4] was 47%. The Rmax was found to be 9% with Oocyte [8], 30% in the assay with Oocyte [12] and 45% in assay [13]. In addition, the Ki (as a rule, the equilibrium dissociation constant of an inhibitor or competing ligand from its target) in assay [11] was 0.1 µM.

As for `N[C@H](CO)C(=O)O`, the Rmax in assay [14] was 96%; in assay [15], 100%; in assay [16], 111%; in assay [17], 93%.

For the origin of these results see ChEMBL document CHEMBL5038630 (J Med Chem, 2022).
